APP 5'UTR act: activators of APP 5'UTR luciferase reporter, primary screen, SH-SY5Y cells; SH-SY5Y APP 5'UTR luciferase reporter, luminescence; zero percent = DMSO vehicle wells; activation, % at 2 µM; 190,000 tested, 1% active; AID 1276, 2008;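 active = activation above a set limit, based on mean plus 3 SD of controls, cut at about 140% in these data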
NF-kB neuron act: activators of NF-kB expression in neurons, primary screen, cell-based, HTS; human neuronal cells, NF-kB reporter expression; stronger effect = higher value; fold change at 12.5 µM; 190,000 tested, 1.6% active; AID 1239, 2008; in the data active = fold change above about 3.3
STAT1 inh: STAT1 signaling inhibitors, primary screen, cell-based, HTS, luciferase reporter | NIH 3T3 STAT1-luciferase reporter, IFN-gamma, luminescence | inhibition, % at 5.5 µM | 200,000 tested, 0.35% active | AID 920, 2007;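 active = inhibition above a set limit, the mean inhibition across all tested compounds plus 3 SD, cut at about 34% in these data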;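 note: 0% = IFN-gamma with DMSO and 100% = IFN-gamma with 300 µM nifuroxazide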
STAT1 activator: STAT1 signaling activators, primary screen, cell-based, HTS, luciferase reporter; AID 932, 2007; activation (% of control), % at 5.5 µM; NIH 3T3 STAT1-luciferase reporter, IFN-gamma, luminescence; 100% = IFN-gamma alone, no compound; 200,000 tested, 2.6% active;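 active = activation above the screen-wide mean activation plus 3 SD, cut at about 130% in these data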;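 note: raw ratio to IFN-gamma control signal so 100% means no change and 0% no light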
STAT3 inh-1: IL-6 driven STAT3 reporter inhibitors, primary screen, U3A cells, luciferase, luminescence, MLSCN library | IL-6 STAT3-luciferase reporter; host cell line lacks STAT1 | inhibition, % at 5.5 µM | 190,000 tested, 0.89% active | AID 862, 2007;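 active = inhibition above the mean inhibition across all screened compounds plus 3 SD, cut at about 44% in these data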;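 note: 0% = DMSO only wells and 100% = 100 µM nifuroxazide control wells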
STAT3 act: IL-6 driven STAT3 reporter potentiators, primary screen, U3A cells, luciferase, luminescence, MLSCN library | IL-6 STAT3-luciferase reporter; 100% = signal with IL-6 EC80 alone | activation (% of control), % at 5.6 µM | 190,000 tested, 0.91% active | AID 871, 2007;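 active = activation above the screen-wide mean of compound activation plus 3 SD, cut at about 130% in these data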;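 note: 0% = background luminescence of wells with medium and substrate only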
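Material: STAT3-luciferase reporter U3A cells. Controls: IL-6-treated wells, 100% activation. Read-out: % activation versus median of IL-6-stimulated wells. Probe or stimulus: IL-6 stimulus at 33 ng/mL final. Timing: compound 1 h, then IL-6 6 h at 37 °C. Signal: reporter luminescence signal.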
STAT3 inh-2: STAT3 reporter inhibitors, retest of hits, confirmation, U3A cells, luciferase, luminescence. shares compounds with STAT3 inh-1. IL-6 STAT3 luciferase reporter; cell line lacks STAT1. inhibition, % at 5.7 µM. 1,200 tested, 45% active. AID 1265, 2008;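 active = inhibition above the hit cutoff computed for the primary STAT3 screen, cut at about 44% in these data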;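 note: 0% = IL-6 plus DMSO and 100% = IL-6 plus nifuroxazide control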
NFkB inh STAT3ct: NF-kB reporter inhibitors in human cells, confirmation, counter-screen for STAT3 inhibitor project, cell-based, HEK293T, luciferase, TNF-alpha stimulus; shares compounds with STAT3 inh-1; TNF-alpha induced; inhibition, % at 5.7 µM; 1,200 tested, 36% active; AID 1308, 2008;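 active = inhibition above the mean of solvent-only control wells plus 3 SD, cutoff set per campaign, cut at about 13% in these data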;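 note: 0% = TNF-alpha with DMSO and 100% = TNF-alpha with MG high control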
STAT1 inh STAT3c: STAT1 reporter inhibitors, IFN-gamma induced, confirmation, counter-screen for STAT3 inhibitor project, cell-based, NIH 3T3, luciferase luminescence; shares compounds with STAT3 inh-1; inhibition, % at 5.7 µM; NIH 3T3 STAT1-luciferase reporter; 1,200 tested, 27% active;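 active = inhibition above the mean plus 3 SD of solvent-only control wells, limit set per screening run, cut at about 16% in these data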;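 note: 0% = DMSO with IFN-gamma and 100% = nifuroxazide control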
* hit, by the source's call; · = no result given. Most compounds without a hit are left out; they make up all but 5.1% or so of the library.

SMILES	APP 5'UTR act	NF-kB neuron act	STAT1 inh	STAT1 activator	STAT3 inh-1	STAT3 act	STAT3 inh-2	NFkB inh STAT3ct	STAT1 inh STAT3c
O=C(Nc1nc(-c2ccc(Cl)s2)cs1)c1ccncc1	-9	1.1	2	99	66*	49	56*	12	10
CN(C)/C=N/c1ncc(C(=O)c2ccc(-c3ccccc3)cc2)s1	6	1.1	1	97	22	88	·	·	·
CNC(=O)COc1ncnc2scc(-c3ccc(F)cc3)c12	5	1.2	-3	102	5	97	·	·	·
CCSc1ccc(-c2ccc(C)cc2)nn1	187*	6.6*	1	98	47*	65	12	-32	-98
O=C(Nc1ccccc1)c1cc(N2CCOCC2)nc2ccccc12	0	1.1	-7	106	-16	114	·	·	·
Nc1c(C(=O)NC2CCCCC2)nsc1C(=O)OCC(=O)NC1CCCCC1	-9	0.92	5	96	51*	58	54*	12	0
Clc1ccc(OCc2nc(-c3ccccn3)no2)c(Br)c1	138*	3.2	-8	107	57*	56	13	-16	-124
Cc1cc(C)cc(N(C(=O)CCC(=O)Nc2ccccn2)C(C(=O)NC(C)C)c2ccc(O)cc2)c1 (centres undefined)	-16	1	4	96	15	91	·	·	·
COc1ccc(NS(=O)(=O)c2cccc(NC(=O)c3ccc(S(=O)(=O)N4CCCCCC4)cc3)c2)cc1	-22	0.51	20	82	61*	49	69*	23*	25*
O=C(CCCN1C(=O)S/C(=C\c2ccccc2)C1=O)NNC(=O)c1ccccc1O	-63	0.95	24	76	64*	48	56*	35*	4
CCOC(=O)C1CCCN(S(=O)(=O)c2ccc(S(=O)(=O)N(CC)CC)cc2)C1 (centres undefined)	-23	1.2	31	70	78*	35	83*	34*	27*
Fc1ccc(-c2nnc(-c3ccc(Cl)cc3Cl)o2)cc1	141*	3.2	12	90	70*	45	37	6	-66
CCc1ccc(CN2CCN(C(=O)c3cccc(OC)c3OC)CC2)cc1	-10	1.1	4	87	60*	53	41	10	6
Nc1cc(-c2ccc(Br)cc2)[nH]n1	15	1	-5	104	-9	111	·	·	·
CC(C)Oc1ccc2ccccc2c1C=O	6	1.2	15	87	7	100	·	·	·
COC(=O)c1[nH]c2cc(C)ccc2c1NC(=O)CN1CCN(c2ccccc2OC)CC1	25	0.6	13	88	-22	121	·	·	·
COc1ccc(NS(=O)(=O)c2cccc(NC(=O)c3ccc(Cl)nc3)c2)cc1	-10	0.6	30	72	86*	25	84*	38*	24*
Cc1ccc(O)c(-c2cc(-c3cccc(Br)c3)n[nH]2)c1	33	2.1	-7	107	5	100	·	·	·
CC(=O)Nc1ccccc1OCC(=O)c1cc(C)n(Cc2cccs2)c1C	17	0.47	7	95	79*	37	84*	27*	-16
c1ccc(CCNc2nc3ccccc3s2)cc1	31	2.2	-21	119	8	99	·	·	·
O=C(c1cc(-c2ccc(Cl)c(Cl)c2)on1)N1CCCC1	68	2	-2	103	19	85	·	·	·
C/C(N)=C(/C#N)C(=O)CSc1nc2ccccc2c(=O)n1-c1ccc(C)c(Cl)c1	1	1.2	8	93	-3	103	·	·	·
CN1CCc2c(sc3c2C(=O)NC(c2ccco2)N3)C1 (centres undefined)	-15	1	-3	102	1	103	·	·	·
Cc1ccc2c(C)nc(Nc3nc(CSc4nc5ccccc5[nH]4)cc(=O)[nH]3)nc2c1	4	0.39	7	94	53*	63	45*	1	2
COc1cc(OC)cc(C(=O)NC2=NCCS2)c1	-2	1.2	-3	104	9	93	·	·	·
SMILES	APP 5'UTR act	NF-kB neuron act	STAT1 inh	STAT1 activator	STAT3 inh-1	STAT3 act	STAT3 inh-2	NFkB inh STAT3ct	STAT1 inh STAT3c
Cc1cc(C(=O)COc2ccccc2C(N)=O)c(C)n1CC1CCCO1 (centres undefined)	22	1.2	24	77	73*	44	70*	22*	16*
NC(=O)CSc1nnc(-c2ccc([N+](=O)[O-])cc2)o1	-15	1.6	-9	109	-3	105	·	·	·
Cn1c(NC(=O)c2ccccc2NC(=O)C(C)(C)C)nc2ccccc21	-9	0.74	-1	101	23	85	·	·	·
CC(/C=N/NC(=O)CSc1nc(C)cc(C)n1)=C\c1ccccc1	14	0.98	-3	103	-8	110	·	·	·
CC(C)[C@H](NC(=O)C1CCCC1)c1nc2ccccc2[nH]1	2	1.1	-3	102	6	102	·	·	·
CC(C)c1ccc(NC(=O)c2csnn2)cc1	87	7.6*	-50	146*	45*	64	8	-21	-79
Cc1ccc(-n2ncc3c(SCc4cccc(C)c4)ncnc32)cc1	36	1.2	-5	104	-1	100	·	·	·
c1ccc(OCCCCn2cnc3ccccc32)cc1	10	0.95	13	88	44*	66	35	-7	-2
CSc1nc(-c2ccc(F)cc2)cc(=O)[nH]1	-4	1.1	-4	103	9	94	·	·	·
Nc1[nH]n(-c2ccccc2)c(=O)c1N=Nc1ccc2c(c1)OCCO2	167*	1.2	-22	120	45*	65	10	-15	-94
O=C(O)COc1ccc(-c2nccc(-c3ccccn3)n2)cc1	-63	0.53	15	86	47*	64	38	15*	0
